For series [1], the system named is SK-N-SH. As to the kind of experiment: Antiproliferative activity against human SK-N-SH cells at 100 uM after 48 hts by MTT assay. Type of series: functional.
In series [2] the target is Sigma non-opioid intracellular receptor 1 (Cavia porcellus, UniProt Q60492). As to the kind of experiment: Displacement of [3H]-(+)-pentazocine from sigma 1 receptor in Dunkin guinea pig brain membrane without cerebellum. It is filed as cell membranes. (In general: Loss of bound radioactivity is the signal in a displacement assay; it reports binding, not function.)
Series [3] is described as follows: Displacement of [3H]DTG from sigma 2 receptor in Wistar Hannover rat liver membrane in presence of (+)-pentazocine. It is filed as cell membranes.
A short description of series [4]: Inhibition of P-gp in MDCK-MDR1 cells by calcein-AM assay. Type of series: cell-based, Canis lupus familiaris. The method in brief:
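MDCK-MDR1 cells overexpressing P-gp, grown in high-glucose DMEM with 10% FBS, were seeded at 50 000 cells/well and left overnight to reach confluence. Compound preincubated 30 min at 37 °C, then calcein-AM (2.5 μM final) added for a further 30 min. Cells washed with ice-cold PBS and fluorescence read at ex 485/em 535 nm relative to untreated cells. EC50 fitted from % fluorescence increase versus log dose.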

Series [5] can be described thus: Octanol-aqueous phases partition coefficient, log D of the compound at pH 7.4. As to conditions: octanol/aqueous phase. It is filed as physicochemical.
Series [6] can be described thus: Lipophilicity, log P of the compound. It is filed as physicochemical. The following applies: octanol/water.
Series [7] concerns the target Sigma non-opioid intracellular receptor 1 (Cavia porcellus) (UniProt Q60492). As to the kind of experiment: Displacement of [3H]-(+)-pentazocine from sigma 1 receptor in Dunkin guinea pig brain membrane without cerebellum at 10^-12M. Type of series: cell membranes. The method in brief:
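σ1 binding with (+)-[3H]-pentazocine on guinea pig brain membranes lacking cerebellum; percent inhibition of specific binding recorded at a single 10-12 M test concentration. Means of ≥3 separate experiments.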

The subject of series [8] is SK-N-SH. As to the kind of experiment: Antiproliferative activity against human SK-N-SH cells after 48 hts by MTT assay. Type of series: functional, cell-based. The method in brief:
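SK-N-SH neuroblastoma cells grown in RPMI 1640 with 10% FBS, glutamine, pyruvate and nonessential amino acids at 37 °C, 5% CO2. Seeded at 30 000 cells/well, then exposed next day to drug (0.1 μM-100 μM; solvent controls included). MTT 0.5 mg/mL added for 3 h at 37 °C after 48 h exposure, formazan dissolved in DMSO, absorbance read at 570 and 630 nm. EC50 from nonlinear curve fitting; means of ≥2 experiments.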
(Tetrazolium assays rely on reduction of a dye to a coloured formazan, in cell work by metabolically active cells.)

These results are taken from ChEMBL document CHEMBL1671780, “Analogues of σ receptor ligand 1-cyclohexyl-4-[3-(5-methoxy-1,2,3,4-tetrahydronaphthalen-1-yl)propyl]piperazine (PB28) with added polar functionality and reduced lipophilicity for potential use as positron emission tomography radiotracers” (J Med Chem, 2011).

The inhibition is the relative decrease from the control value, in per cent. High values mean a strong effect, low ones a weak effect. A word on the pKi: it is the negative decadic logarithm of the Ki, by convention in mol/L. The pEC50 is −log10 of the EC50, conventionally taken in molar units. One may read the logD as the decadic logarithm of the distribution of all forms, ionised or not, between an organic phase and buffer at a given pH. Higher therefore signals higher lipophilicity. By logP is commonly meant the decadic logarithm of the partition coefficient of the neutral form, usually between octanol and water. A higher logP goes with a more lipophilic compound.

SMILES strings stand for the structures. pEC50, pKi: −log10 of the molar value.

Sequence of Sigma non-opioid intracellular receptor 1 (Q60492 whole entry): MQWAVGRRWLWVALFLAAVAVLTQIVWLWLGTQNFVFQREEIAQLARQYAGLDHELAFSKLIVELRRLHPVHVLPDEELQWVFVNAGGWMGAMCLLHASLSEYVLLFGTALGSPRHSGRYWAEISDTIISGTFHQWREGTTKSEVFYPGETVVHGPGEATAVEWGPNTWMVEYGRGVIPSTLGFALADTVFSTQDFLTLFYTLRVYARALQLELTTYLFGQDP
Sequence of Sigma non-opioid intracellular receptor 1 (Cavia porcellus) (Q60492 whole entry): as above

Turning to `COc1cccc2c1CCC[C@H]2NCCN1CCN(C2CCCCC2)CC1`, the inhibition at 100 µM in the series with SK-N-SH [1] was 31%. Besides, the pKi was 7.87 in series [2] and 7.84 in series [3]. For the same compound, in series [4], the pEC50 is 5.01.

`COc1cccc2c(OCCN3CCN(C4CCCCC4)CC3)cccc12` returned a logD in series [5] of 2.88. This compound yielded a logP in series [6] of 3.94. Further, in series [7], the inhibition amounted to 65%. The pKi in series [3] is 8.62. For the same compound, the results for the pEC50 (with SK-N-SH [8]; in series [4]) were 4.38 and 5.47, respectively.

In the case of `COc1cccc2c1CCCC2CCCN1CCN(C2CCCCC2)CC1` (racemic), in series [5], the logD worked out at 3.99. In addition, the logP in series [6] was found to be 5.08. The pKi in series [3] was 9.17. Further, the pEC50 is 5.04 in the series on SK-N-SH [8] and 5.52 in series [4].

As for `COc1cccc2c1CCCC2NCCN1CCN(C2CCCCC2)CC1` (racemic), the logD in series [5] came to 0.89. The compound further yielded an inhibition at 100 µM with SK-N-SH [1] of 48%. Besides, the values for the pKi in series [2] and in series [3] were 7.62 and 8.07, respectively. The compound further yielded a logP in series [6] of 3.05. For the same compound, the pEC50 in series [4] was 5.00.

Turning to `COc1cccc2c(NCCN3CCN(C4CCCCC4)CC3)cccc12`, the logD in series [5] turned out to be 2.88. Moreover, the results for the pKi in series [2] and in series [3] were 8.26 and 7.73, respectively. Also, the logP in series [6] turned out to be 4.08. For the same compound, the figures for the pEC50 (in the series with SK-N-SH [8]; in series [4]) were 4.36 and 5.44, respectively.

On to `COc1cccc2c1CCC[C@H]2CCCN1CCN(C2CCCCC2)CC1`, for which the pKi in series [3] is 8.93. Besides, the pEC50 is 5.03 in the series with SK-N-SH [8] and 5.42 in series [4].

For the compound `COc1cccc2c1CCC[C@@H]2CCCN1CCN(C2CCCCC2)CC1`, the pKi in series [3] is 9.31. Moreover, the pEC50 in the series with SK-N-SH [8] is 5.04; in series [4], 5.36.

The compound `COc1cccc2c1CCC[C@@H]2NC(=O)CN1CCN(C2CCCCC2)CC1` yielded an inhibition at 100 µM in the series with SK-N-SH [1] of 100%. Further, the values for the pKi in series [2] and in series [3] were 7.02 and 8.23, respectively. In addition, the pEC50 in series [4] is 5.09.

With `COc1cccc2c1CCC[C@H]2NC(=O)CN1CCN(C2CCCCC2)CC1`, testing at 100 µM in the series with SK-N-SH [1] gave an inhibition of 100%. The pKi in series [2] is 7.69; in series [3] it was 8.00. Moreover, the pEC50 in series [4] is 5.18.

`COc1cccc2c1CCC[C@H]2OCCN1CCN(C2CCCCC2)CC1` had an inhibition at 100 µM with SK-N-SH [1] of 91%. For the same compound, the pKi was 8.66 in series [2] and 7.95 in series [3]. Besides, in series [4], the pEC50 was 5.28.

Regarding `COc1cccc2c1CCCC2OCCN1CCN(C2CCCCC2)CC1` (racemic), in the series on SK-N-SH [1], the inhibition at 100 µM amounted to 72%. Besides, the pKi in series [2] was 8.41; in series [3] it was 8.04. Further, the pEC50 in series [4] was 5.62.

Take `COc1cccc2c1CCCC2N(C)CCN1CCN(C2CCCCC2)CC1` (racemic): the logD in series [5] is 1.83. In the series on SK-N-SH [1], this compound registered an inhibition at 100 µM of 82%. Also, the pKi in series [2] was 8.38; in series [3], 7.82. The same compound registered a logP in series [6] of 4.83. Moreover, the pEC50 in series [4] is 5.06.

In turn, `COc1cccc2c1CCC[C@@H]2NCCN1CCN(C2CCCCC2)CC1` had an inhibition at 100 µM with SK-N-SH [1] of 33%. Besides, the values for the pKi in series [2] and in series [3] were 7.63 and 8.07, respectively. Moreover, the pEC50 in series [4] is 5.49.

`COc1cccc2c(NC(=O)CN3CCN(C4CCCCC4)CC3)cccc12`: the logD in series [5] stood at 2.18. Besides, the inhibition at 100 µM with SK-N-SH [1] was found to be 75%. In addition, the pKi in series [2] is 7.37; in series [3] it was 7.63. In series [6], the logP was determined as 3.44. Further, the pEC50 in series [4] was 5.04.

Consider `COc1cccc2c1OCCC2CCCN1CCN(C2CCCCC2)CC1` (racemic), for which the inhibition at 100 µM in the series with SK-N-SH [1] is 100%. Moreover, the pKi was 7.90 in series [2] and 8.01 in series [3]. Besides, the negative-log EC50 (pEC50) in series [4] was 5.28.

As for `COc1cccc2c1CCC[C@@H]2OCCN1CCN(C2CCCCC2)CC1`, the inhibition at 100 µM in the series with SK-N-SH [1] amounted to 93%. Further, the pKi in series [2] was 8.49; in series [3] it was 8.33. The pEC50 in series [4] is 5.77.

Consider `COc1cccc2c1CCCC2NC(=O)CN1CCN(C2CCCCC2)CC1` (racemic), for which, in series [5], the logD was 2.38. Testing at 100 µM with SK-N-SH [1] gave an inhibition of 68%. For the same compound, the pKi in series [2] is 7.90; in series [3], 7.88. Further, in series [6], the logP was found to be 3.69. For the same compound, the pEC50 in series [4] was 5.06.
